ChEMBL document CHEMBL1240335, “Integrating high-content screening and ligand-target prediction to identify mechanism of action” (Nat Chem Biol, 2008)
Calls of active or inactive are those of the source. The calls are words filed in the database; no cut-off is given here.

What was measured:
Format in all cases: functional, cell-based
HeLa [1] = assay: Inhibition of mitosis in human HeLa cells by imaging analysis
Method in brief: (§1)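 HeLa cells (2,000 per well, DMEM with 10% FBS) were plated overnight, then treated with compound at 10 μM final for 20 h at 37 °C, in duplicate. Cells were pulsed 40 min with 500 nM EdU and fixed in 3.7% paraformaldehyde. Replication was read by rhodamine-azide click labelling, mitosis by anti-phosphohistone H3 Ser10/Cy5, and DNA by Hoechst. Automated 10× imaging scored ≥500 cells per well.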

HeLa [2] = assay: Cytotoxicity against human HeLa cells assessed as inhibition of DNA replication by imaging analysis; method in brief: as §1
HeLa [3] = assay: Induction of cell cycle arrest in human HeLa cells assessed as accumulation at G1 arrest at 10 uM after 20 hrs by Hoescht 33342 staining
Method in brief: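 HeLa cells plated at 2,000 per well in DMEM with 10% FBS and penicillin/streptomycin, grown overnight, then treated at a final 10 μM (diluted from 10 mM DMSO stock) for 20 h at 37 °C in duplicate. Pulsed 40 min with 500 nM EdU, fixed in 3.7% paraformaldehyde, stained with Hoechst 33342, anti-phosphoH3 Ser10 and rhodamine-azide. Imaged by automated microscopy at 10×; ≥500 cells scored per well.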

SMILES	inhibition (HeLa [1])	inhibition (HeLa [2])	Activity (HeLa [3])
C#C[C@]1(O)CC[C@H]2[C@@H]3CCC4=Cc5oncc5C[C@]4(C)[C@H]3CC[C@@]21C	Active	Active	
CC1=C2O[C@]3(O)C=C2C(=C(O)C1=O)[C@@H]1O[C@H](CC[C@H](C)/C=C(\C)C[C@@H](C)C[C@@H]3C)[C@H](C)[C@H](O)[C@H]1C			Active
CCC(=O)O[C@]1(C(=O)CCl)[C@@H](C)C[C@H]2[C@@H]3CCC4=CC(=O)C=C[C@]4(C)[C@@]3(F)[C@@H](O)C[C@@]21C	Active	Active	
CC(C)[C@H]1CC[C@@](O)(CCl)[C@H]2C(=O)OCC(C(=O)O)=C[C@H]12			Active
C[C@@H]1O[C@@H](O[C@H]2C[C@@H](O)[C@]3(CO)[C@H]4[C@H](O)C[C@]5(C)[C@@H](C6=CC(=O)OC6)CC[C@]5(O)[C@@H]4CC[C@]3(O)C2)[C@H](O)[C@H](O)[C@H]1O	Active	Active	
COC[C@H]1C(=O)NCC(=O)N2NCCC[C@H]2C(=O)N(O)[C@H](C)C(=O)O[C@@H](C(C)C)[C@H](NC(=O)[C@](C)(O)[C@]2(O)CC[C@@H](CC(C)C)[C@H](C)O2)C(=O)N2NCCC[C@@H]2C(=O)N1O			Active
CC(=O)[C@H]1CC[C@H]2[C@@H]3CCC4=CC(=O)CC[C@]4(C)[C@H]3CC[C@]12C	Active	Active	
CCCCCC[C@H]1CC[C@@](O)([C@@](C)(O)C(=O)N[C@@H]2C(=O)N3NCCC[C@@H]3C(=O)N(O)[C@@H](COC)C(=O)NCC(=O)N3NCCC[C@H]3C(=O)N(O)[C@H](C)C(=O)O[C@H]2C)OC1C (some centres undefined)			Active
C[C@]12CC[C@H](O)C[C@H]1CC[C@@H]1[C@@H]2CC[C@]2(C)[C@@H](C3=CC(=O)OC3)CC[C@]12O	Active	Active	
CC[C@H]1CN2CCc3cc(OC)c(OC)cc3[C@@H]2C[C@@H]1C[C@H]1NCCc2cc(OC)c(OC)cc21	Active	Active	
C[C@@H]1C[C@H]2[C@@H]3CCC4=CC(=O)C=C[C@]4(C)[C@@]3(F)[C@@H](O)C[C@]2(C)[C@@]1(O)C(=O)CO	Active	Active	
C[C@H]1O[C@@H](O[C@H]2[C@@H](O)C[C@H](O[C@H]3[C@@H](O)C[C@H](O[C@H]4CC[C@@]5(C)[C@H](CC[C@@H]6[C@@H]5C[C@@H](O)[C@]5(C)[C@@H](C7=CC(=O)OC7)CC[C@]65O)C4)O[C@@H]3C)O[C@@H]2C)C[C@H](O)[C@@H]1O	Active	Active	
C[C@@H]1C[C@@H]([C@H](O)CC2CC(=O)NC(=O)C2)C(=O)[C@@H](C)C1	Active	Active	
C[C@]12C=CC(=O)C=C1CC[C@H]1[C@@H]3C[C@@H](O)[C@](O)(C(=O)CO)[C@@]3(C)C[C@H](O)[C@@]12F	Active	Active	
